Source: PubChem (Broad Institute)
A selection: hits, their analogues and other compounds. The true share with any hit is near 2.5%.
S100A4 inh HTS = inhibitors of human S100A4 binding to myosin IIA peptide; inhibition, % at 10.7 µM; actives 0.14% (n = 360,000); AID 652163; S100A4/TAMRA-MyoIIA peptide fluorescence polarization; P26447;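 active means mean inhibition of at least 70% across replicates, with every replicate also reaching that level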
Target sequence (P26447 whole entry, looked up): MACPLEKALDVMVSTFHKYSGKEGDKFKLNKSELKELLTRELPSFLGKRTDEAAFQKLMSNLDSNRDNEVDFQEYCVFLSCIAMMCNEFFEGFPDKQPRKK
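Material: S100A4 monomer (human). Medium: Calcium-containing HEPES buffer, pH 7.2. Probe or stimulus: labelled myosin peptide probe, 5 nM. Compound dosing: one concentration per compound. Timing: polarization read 5 min after assay mix addition, stable 5–60 min. Benchmarks: DMSO as neutral control, TFP as positive control.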
E-sel inducer = E-selectin induction on HUVECs | P16581 | HUVEC E-selectin immunofluorescence imaging; normalized: neutral wells 0, TNF-alpha wells 100 | activation, % at 7.58 µM | actives 0.37% (n = 260,000) | AID 686992;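 active means mean E-selectin-positive cell signal at least 10% of the positive control, reached in at least 60% of replicates, without over 20% cell loss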
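Test system: HUVEC; input: 3,000 HUVEC/well; measured by: immunofluorescence imaging; read-out: % PE-positive cells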
SIRT5 block = blocks human SIRT5 desuccinylation of peptide; Purified SirT5, succinyl-peptide AMC, trypsin-coupled fluorescence; inhibition, % at 15 µM; actives 1.1% (n = 330,000); in the data active means inhibition above about 15%
miR-122 sensor = inhibitors of miR-122 in Huh7 cells; activation (reporter increase), % at 12.5 µM; Huh7 miR-122 Renilla luciferase sensor, 48 h; neutral wells = 0, positive control = 100; actives 0.3% (n = 340,000);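 active means mean replicate activation score at least 90 and every replicate individually at or above 90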;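 further: higher luciferase means less miR-122 activity so hits act as miR-122 inhibitors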
FGF22 binding-1 = shifts melting point of recombinant human FGF22; recombinant FGF22 thermal shift, SYPRO orange fluorescence; percent of sucrose octasulfate shift, DMSO zero; activity (Tm shift, normalised), % at 9.99 µM; actives 1.5% (n = 340,000); Q9HCT0;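 active means mean Tm shift, scaled 0 neutral to 100 positive control, at about 1.3% or above, every replicate too, limit read from the data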
Target sequence (Q9HCT0 whole entry, looked up): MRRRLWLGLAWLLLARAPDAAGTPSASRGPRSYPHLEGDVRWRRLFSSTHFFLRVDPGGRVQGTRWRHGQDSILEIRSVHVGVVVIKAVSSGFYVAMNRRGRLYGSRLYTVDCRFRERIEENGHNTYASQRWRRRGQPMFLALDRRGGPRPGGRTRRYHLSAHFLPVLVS
FGF22 binding-2 = binds human FGF22 shifting its melting temperature. recombinant FGF22 thermal shift, SYPRO orange fluorescence. shares compounds with FGF22 binding-1. actives 2% (n = 1,000). AID 720646. thermal shift activity, °C (ΔTm) at 38 µM;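 active means fitted rise in melting shift crosses a set limit at or below the top valid dose tested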
SYPRO no-protein = counter-screen for FGF22 binders: compound-only thermal shift, no protein. shares compounds with FGF22 binding-1. compound-only SYPRO orange thermal shift counter-screen. AC50, µM (series often up to 38 µM). actives 2% (n = 1,000). AID 743019;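 active means rising signal whose fitted curve reaches the 0.54 level within the top valid dose, showing a melting point, actives reach about 13 µM in these data; inactive means the rest, including activity in the opposite direction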; further: value is where the raw curve crosses a fixed level and not half-maximal
Numbers without * were called inactive; i = inactive; x = no result given; ! = repeats disagree; [ ] = remark or other dose.

SMILES | S100A4 inh HTS | E-sel inducer | SIRT5 block | miR-122 sensor | FGF22 binding-1 | others
CCN1[C@@H]2Cn3c(ccc(-c4ccc(OC)cc4)c3=O)[C@H]1[C@@H](C(=O)OC)[C@@H]2CO | 12 | 0 | -25 | x | 0
Cc1ccc(S(=O)(=O)N(C)C[C@H]2Oc3cc(Br)ccc3S(=O)(=O)N([C@H](C)CO)C[C@@H]2C)cc1 | -2 | 0 | -5 | -5 | 1.6*! | FGF22 binding-2=-1.9;SYPRO no-protein=10µM*
CS(=O)(=O)c1ccc(C2=C(CNC(=O)c3cccs3)[C@H]3CC[C@@H](C2)N3CCOc2ccccc2)cc1 | -5 | -1 | 30* | -3 | 0
Cc1ccc(S(=O)(=O)N(C)C[C@@H]2Oc3cc(Br)ccc3S(=O)(=O)N([C@@H](C)CO)C[C@H]2C)cc1 | -2 | 0 | 7 | -6[16.7 µM] | 2.2* | FGF22 binding-2=-0.038;SYPRO no-protein=i
Cc1ccc(OC(=O)N(C)C[C@@H]2OCc3cnnn3CCCC(=O)N([C@@H](C)CO)C[C@H]2C)cc1 | 8 | -1 | -1 | -1 | 0
OC(CNCCc1c[nH]c2ccccc12)c1ccccc1 (centres undefined) | 4 | x | -2 | x | 1.4* | FGF22 binding-2=-0.17;SYPRO no-protein=i
N/C(=N\[N+](=O)[O-])NCCCC(NC(=O)CNC(=O)c1ccccc1)C(=O)O (centres undefined) | -1 | x | 1 | x | 2.5* | FGF22 binding-2=0.08;SYPRO no-protein=i
COc1cc2c(C(=O)O)c(C)n(C)c2cc1Br | 0 | x | 3 | -3 | 43*
COC(=O)[C@H]1[C@H](CO)[C@H]2Cn3c(ccc(-c4ccccc4F)c3=O)[C@@H]1N2CC1CCCC1 | -10 | 0 | -2 | x | 0
N/C(=N\[N+](=O)[O-])N1CCN(C(=O)c2ccccc2)CC1 | 0 | x | -1 | x | 0
O=C(O)[C@@H]1[C@@H](CO)[C@@H]2Cn3c(ccc(-c4ccncc4)c3=O)[C@H]1N2C(=O)C1CCCC1 | 7 | 0 | -79 | x | x
COc1ccc(C#Cc2ccc([C@@H]3[C@@H](CO)N4CCCCN(C(=O)Cc5ccncc5)C[C@@H]34)cc2)cc1 | -14 | 1 | 6 | -6[16.7 µM] | -1
CCc1ccc(N2C(=O)NC(=O)/C(=C/c3cccn3CCOc3ccc(C(C)CC)cc3)C2=O)cc1 (centres undefined) | 1 | 15 | 0 | x | 43*
CC=Cc1ccc2n(c1=O)C[C@@H]1[C@@H](CO)[C@H](C(=O)N(C)C)N[C@H]21 (mixture of isomers) | -1 | 0 | -5 | -2[16.7 µM] | 0
CCC(C)n1c(O)c(C(c2ccccn2)c2c(O)n(C(C)CC)c(=S)[nH]c2=O)c(=O)[nH]c1=S (centres undefined) | 21 | x | 0 | 0 | 26* | FGF22 binding-2=-0.062;SYPRO no-protein=i
CCc1ccc2nc(N3CCC(C(=O)N4CCC5(CC4)OCCO5)CC3)sc2c1 | -4 | 0 | 30* | x | 0
OC(c1ccccc1)(c1ccc(Cl)cc1)C1CN2CCC1CC2 (centres undefined) | -5 | x | -4 | x | 0
O=C(c1cccc2ccccc12)C1CCCN(Cc2ccon2)C1 (centres undefined) | -1 | x | 1 | 0 | 2.2* | FGF22 binding-2=-0.008;SYPRO no-protein=i
CCC(C)n1c(O)c(C=NC(C)c2ccccc2)c(=O)[nH]c1=S (centres undefined) | -2 | x | -4 | x | 0
COc1cc2c(C(=O)N3CCN(C)CC3)c(C)n(C)c2cc1Br | x | x | x | -8 | x
O=C(O)[C@H]1[C@H](CO)[C@H]2Cn3c(ccc(-c4ccncc4)c3=O)[C@@H]1N2C(=O)C1CCCC1 | -11 | 0 | -66 | x | x
CCc1ccc(N2C(=O)NC(=O)/C(=C/c3cccn3CCOc3ccc(C)cc3)C2=O)cc1 | 24 | x | -1 | x | 0
COc1ccc(C#Cc2ccc([C@@H]3[C@H]4CN(C(=O)Cc5ccncc5)CCCCN4[C@H]3CO)cc2)cc1 | -1 | 0 | 7 | 5[16.7 µM] | 0
OC(c1ccccc1)(c1ccccc1)C1CN2CCC1CC2 (centres undefined) | 2 | x | -2 | x | 44*
C[C@]12CCC3C(CC[C@H]4[C@@H](O)[C@H](O)CC[C@]34C)C1CCC2=O (some centres undefined) | -1 | 0 | x | -1 | 46*
COC(=O)[C@@H]1[C@@H](CO)[C@@H]2Cn3c(ccc(C4=CCCC4)c3=O)[C@H]1N2Cc1ccccn1 | -7 | 0 | -4 | x | 0
COC(=O)[C@@H]1[C@@H](CO)[C@@H]2Cn3c(ccc(-c4ccncc4)c3=O)[C@H]1N2S(=O)(=O)c1ccccc1F | 2 | 0 | -65 | 8[16.7 µM] | 0
